Key:
Deoxyribonuclease-1 = biological target: T1, Deoxyribonuclease-1 (Homo sapiens, UniProt P24855); assay: Inhibition of DNAse1 (unknown origin)
T1 sequence (P24855 whole entry): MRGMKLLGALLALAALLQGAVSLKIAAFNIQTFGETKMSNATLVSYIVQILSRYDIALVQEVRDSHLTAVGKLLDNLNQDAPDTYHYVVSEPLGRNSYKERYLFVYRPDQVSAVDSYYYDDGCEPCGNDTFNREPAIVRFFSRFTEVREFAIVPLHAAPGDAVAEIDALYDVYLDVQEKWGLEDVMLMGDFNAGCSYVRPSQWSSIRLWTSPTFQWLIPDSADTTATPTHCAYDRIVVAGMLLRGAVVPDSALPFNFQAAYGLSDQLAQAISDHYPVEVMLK

[1] = biological target: T2, DNA excision repair protein ERCC-1/DNA repair endonuclease XPF (Homo sapiens, UniProt P07992+Q92889); assay: Inhibition of ERCC1-XPF (unknown origin) by high-throughput fluorescence based in-vitro endonuclease assay; assay type: protein-complex assay
T2 sequence (P07992 whole entry): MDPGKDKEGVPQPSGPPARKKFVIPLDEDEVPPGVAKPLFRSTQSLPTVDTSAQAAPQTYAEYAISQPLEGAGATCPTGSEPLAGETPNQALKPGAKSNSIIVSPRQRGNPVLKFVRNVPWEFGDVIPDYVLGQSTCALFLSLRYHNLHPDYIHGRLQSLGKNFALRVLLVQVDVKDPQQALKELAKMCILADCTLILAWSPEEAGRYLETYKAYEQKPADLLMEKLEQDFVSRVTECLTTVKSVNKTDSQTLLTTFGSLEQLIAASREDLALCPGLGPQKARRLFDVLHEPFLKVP
T2 sequence (Q92889 whole entry): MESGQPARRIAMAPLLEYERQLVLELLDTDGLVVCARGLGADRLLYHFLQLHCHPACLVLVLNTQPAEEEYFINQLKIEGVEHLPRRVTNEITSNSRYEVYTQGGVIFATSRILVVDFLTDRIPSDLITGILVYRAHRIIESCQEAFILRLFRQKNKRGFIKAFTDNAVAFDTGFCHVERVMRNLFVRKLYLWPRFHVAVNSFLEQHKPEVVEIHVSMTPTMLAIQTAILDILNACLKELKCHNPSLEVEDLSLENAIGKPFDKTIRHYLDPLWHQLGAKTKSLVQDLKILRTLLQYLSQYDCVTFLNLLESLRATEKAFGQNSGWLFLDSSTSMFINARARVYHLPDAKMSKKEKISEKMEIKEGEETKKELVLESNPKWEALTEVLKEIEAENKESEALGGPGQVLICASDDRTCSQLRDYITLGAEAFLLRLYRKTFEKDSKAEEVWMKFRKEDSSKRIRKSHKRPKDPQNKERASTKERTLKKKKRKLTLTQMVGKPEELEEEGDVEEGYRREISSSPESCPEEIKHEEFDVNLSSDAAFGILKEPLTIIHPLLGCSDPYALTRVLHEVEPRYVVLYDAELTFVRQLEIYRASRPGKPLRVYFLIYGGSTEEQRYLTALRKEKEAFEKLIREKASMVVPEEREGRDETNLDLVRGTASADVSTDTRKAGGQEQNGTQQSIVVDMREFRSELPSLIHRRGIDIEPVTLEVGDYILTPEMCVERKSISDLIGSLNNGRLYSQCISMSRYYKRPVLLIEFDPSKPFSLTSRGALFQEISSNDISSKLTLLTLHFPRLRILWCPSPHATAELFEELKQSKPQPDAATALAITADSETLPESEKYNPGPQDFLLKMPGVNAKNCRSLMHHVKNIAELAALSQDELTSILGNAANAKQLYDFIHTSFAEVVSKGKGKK

Flap endonuclease 1 = Flap endonuclease 1 (Homo sapiens, UniProt P39748); assay: Inhibition of FEN1 (unknown origin)
[2] = biological target: T3, DNA excision repair protein ERCC-1/DNA repair endonuclease XPF (Homo sapiens) (UniProt P07992+Q92889); settings: A-375, 4.96 uM
A-375 [3] = assay: Cytotoxicity against human A375 cells assessed as reduction in cell number at 4.89 uM incubated for 5 days; assay type: cell-based; settings: a-375, 120 h, 4.96 µM, in the assay text read “4.96 uM” for “4.89 uM”
In short: (§1)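 A375 melanoma cells treated with compound alone over 0.6–10 μM for 5 days; cell count determined by high-content imaging. Data from 4 separate experiments, error bars SD.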

[4] = Half life in human liver microsomes; assay type: ADME
[5] = biological target: T3, DNA excision repair protein ERCC-1/DNA repair endonuclease XPF (Homo sapiens); settings: A-375, 1.28 uM
HepG2 = assay: Cytotoxicity against human HepG2 cells; assay type: cell-based
In short: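 Hep-G2 cells exposed to compound at concentrations up to 10 μM; toxicity assessed.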

[6] = biological target: T2, DNA excision repair protein ERCC-1/DNA repair endonuclease XPF; assay: Binding affinity to ERCC1-XPF (unknown origin) by SPR assay; assay type: protein-complex assay
[7] = biological target: T3, DNA excision repair protein ERCC-1/DNA repair endonuclease XPF (Homo sapiens); settings: A-375, 0.624 uM
[8] = biological target: T3, DNA excision repair protein ERCC-1/DNA repair endonuclease XPF (Homo sapiens); settings: A-375, 2.48 uM
[9] = Half life in mouse liver microsomes; assay type: ADME
A-375 [10] = assay: Cytotoxicity against human A375 cells assessed as reduction in cell number at 10 uM incubated for 5 days; assay type: cell-based; settings: a-375, 120 h; in short: as §1
[11] = biological target: T3, DNA excision repair protein ERCC-1/DNA repair endonuclease XPF (Homo sapiens); settings: A-375, 10 uM
[12] = Lipophilicity, log D of the compound; assay type: physicochemical; settings: octanol/water
[13] = Apparent permeability by PAMPA method; assay type: physicochemical
[14] = biological target: T3, DNA excision repair protein ERCC-1/DNA repair endonuclease XPF (Homo sapiens); assay: Inhibition of ERCC1-XPF in human A375 cells assessed as induction of delay in DNA repair by measuring cumulative frequency of cells at 10 uM pre-incubated for 1 hr before 5 uM cisplatin exposure for 1 hr and measured after 6 hrs by […] based gammaH2AX foci assay (reference value: 45.43%); assay type: cell-based; design: scale not given: the % may be the effect or the level left; settings: A-375
In short: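 A375 cells pretreated with compound (10 μM) for 1 h, then 5 μM cisplatin for 1 h to induce damage, with continued compound exposure for 6 h. γH2AX foci per cell quantified by immunofluorescence with specific antibody and high-content imaging; cumulative Gaussian fit of foci distribution. 2 representative experiments, triplicates each, error bars SEM.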

[15] = biological target: T2, DNA excision repair protein ERCC-1/DNA repair endonuclease XPF; assay: Inhibition of ERCC1-XPF in human A375 cells assessed as reduction in direct nucleotide excision repair of UV-damaged pEGFP plasmid incubated for 234 hrs by recombinant GFP reporter assay; assay type: cell-based, A-375; settings: in the assay text read “24 hrs” for “234 hrs”
In short: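 A375 cells co-transfected with UV-damaged or undamaged pEGFP plus pGL3 luciferase plasmid, treated with compound up to 60 μM for 24 h. GFP/luciferase ratio for damaged plasmid divided by that for undamaged, then normalized to no-compound controls to give % NER activity (DNA Repair Index); IC50 from plot against concentration.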

Sequence of Flap endonuclease 1 (P39748 whole entry): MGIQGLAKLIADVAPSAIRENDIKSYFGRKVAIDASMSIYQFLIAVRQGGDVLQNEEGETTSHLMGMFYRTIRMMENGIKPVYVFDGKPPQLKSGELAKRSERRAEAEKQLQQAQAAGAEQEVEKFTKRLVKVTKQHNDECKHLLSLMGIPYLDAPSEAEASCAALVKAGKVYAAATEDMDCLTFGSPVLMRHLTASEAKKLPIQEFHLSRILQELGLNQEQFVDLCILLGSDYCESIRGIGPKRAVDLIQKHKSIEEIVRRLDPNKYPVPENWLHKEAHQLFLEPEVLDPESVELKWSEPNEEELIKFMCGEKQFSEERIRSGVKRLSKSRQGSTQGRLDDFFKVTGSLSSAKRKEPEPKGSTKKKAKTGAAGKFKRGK

Q: Which results are given for `CC(=O)Nc1ccc(-c2c[nH]c(=O)c(O)c2)cc1`?
A: IC50 (Deoxyribonuclease-1): > 100 µM; IC50 [1]: 13.5 µM; IC50 (Flap endonuclease 1): > 100 µM

Q: For `O=C(NCc1ccc(O)c(O)c1)C1(c2ccccc2)CCCCC1`, which IC50 [1] is on record?
A: 1.6 µM

Q: And the IC50 (Flap endonuclease 1)?
A: > 100 µM

Q: For `O=C(Cc1ccc(Cl)cc1Cl)NCc1ccc(O)c(O)c1`, which PF50 [2] is on record?
A: 1.68

Q: What about the Activity (A-375 [3]) of the same compound?
A: Toxic

Q: What about the half-life [4] of the same compound?
A: 28 min

Q: And the IC50 (Deoxyribonuclease-1)?
A: > 100 µM

Q: What about the PF50 [5] of the same compound?
A: 1.15

Q: And the Activity (HepG2)?
A: > 10 µM

Q: And the IC50 [1]?
A: 0.63 µM

Q: What about the Kd [6] of the same compound?
A: 30 µM

Q: And the PF50 [7]?
A: 1.08

Q: And the PF50 [8]?
A: 1.51

Q: What about the half-life [9] of the same compound?
A: 23 min

Q: What about the Activity (A-375 [10]) of the same compound?
A: Toxic

Q: And the PF50 [11]?
A: 2.03

Q: What about the logD [12] of the same compound?
A: 2.7

Q: And the Papp [13]?
A: 3.9 ×10⁻⁶ cm/s

Q: What about the Activity [14] of the same compound?
A: 50.2%

Q: And the IC50 [15]?
A: 15.6 µM

Q: What about the IC50 (Flap endonuclease 1) of the same compound?
A: > 100 µM

Q: For `O=S(=O)(Cc1ccc(Cl)cc1Cl)NCc1ccc(O)c(O)c1`, which IC50 (Deoxyribonuclease-1) is on record?
A: > 100 µM

Q: And the IC50 [1]?
A: 2.9 µM

Q: What about the IC50 (Flap endonuclease 1) of the same compound?
A: > 100 µM

Q: With `CC(C(=O)NCc1ccc(O)c(O)c1)c1ccccc1` (stereo not drawn) as the compound, how does the IC50 [1] read?
A: 1.8 µM

Q: What about the IC50 (Flap endonuclease 1) of the same compound?
A: > 100 µM

Q: For `CC(=O)N1CCN(CC(=O)NCc2ccc(O)c(O)c2)CC1`, which IC50 (Deoxyribonuclease-1) is on record?
A: > 100 µM

Q: What about the IC50 [1] of the same compound?
A: > 100 µM

Q: Which results are given for `O=c1[nH]cc(-c2cccc(-n3cccn3)c2)cc1O`?
A: IC50 (Deoxyribonuclease-1): > 100 µM; IC50 [1]: 5.2 µM; IC50 (Flap endonuclease 1): > 100 µM

Q: For `O=C(Cc1ccc(Cl)cc1Cl)NCc1c[nH]c(=O)c(O)c1`, which IC50 [1] is on record?
A: 100 µM

Q: For `O=C(Cc1ccccc1)NCc1ccc(O)c(O)c1`, which IC50 (Deoxyribonuclease-1) is on record?
A: > 100 µM

Q: What about the IC50 [1] of the same compound?
A: 13.3 µM

Q: And the IC50 (Flap endonuclease 1)?
A: > 100 µM

Q: Which IC50 (Deoxyribonuclease-1) does the source give for `O=C(NCc1ccc(O)c(O)c1)Nc1ccc(Cl)cc1` here?
A: > 100 µM

Q: And the IC50 [1]?
A: 4.8 µM

Q: And the IC50 (Flap endonuclease 1)?
A: > 100 µM

Q: For `O=c1[nH]c(-c2ccc(F)cc2)ccc1O`, which IC50 [1] is on record?
A: 55.2 µM

Q: Which results are given for `O=C(CCc1ccccc1)NCc1ccc(O)c(O)c1`?
A: IC50 (Deoxyribonuclease-1): > 100 µM; IC50 [1]: 7.3 µM; IC50 (Flap endonuclease 1): > 100 µM

Q: Which IC50 (Deoxyribonuclease-1) does the source give for `O=C(Cc1ccc(Cl)cc1Cl)NCc1cc(O)c(O)cc1F` here?
A: > 100 µM

Q: What about the IC50 [1] of the same compound?
A: 1.1 µM

Q: And the IC50 (Flap endonuclease 1)?
A: > 100 µM

Q: Which IC50 (Deoxyribonuclease-1) does the source give for `O=C1N(Cc2ccc(Cl)cc2)CCN1Cc1ccc(O)c(O)c1` here?
A: > 100 µM

Q: And the IC50 [1]?
A: 4.1 µM

Q: What about the IC50 (Flap endonuclease 1) of the same compound?
A: > 100 µM

Q: Which IC50 (Deoxyribonuclease-1) does the source give for `O=C(Cc1ccc(Cl)cc1)NCc1ccc(O)c(O)c1` here?
A: > 100 µM

Q: And the IC50 [1]?
A: 1 µM

Q: And the IC50 (Flap endonuclease 1)?
A: > 100 µM

Q: Which IC50 [1] does the source give for `O=C(Cc1cccnc1)NCc1ccc(O)c(O)c1` here?
A: 25.6 µM

Q: What does the source list for `O=C(NCc1ccc(O)c(O)c1)C1CCN(Cc2ccc(F)cc2)CC1`?
A: IC50 (Deoxyribonuclease-1): > 100 µM; IC50 [1]: 5.8 µM; IC50 (Flap endonuclease 1): > 100 µM

Q: Which IC50 (Deoxyribonuclease-1) does the source give for `O=C(CNc1ccccc1)NCc1ccc(O)c(O)c1` here?
A: > 100 µM

Q: And the IC50 [1]?
A: 0.9 µM

Q: What about the IC50 (Flap endonuclease 1) of the same compound?
A: > 100 µM

Q: Which IC50 (Deoxyribonuclease-1) does the source give for `Oc1ccc(-c2nc(Cc3ccc(Cl)cc3)no2)cc1O` here?
A: > 100 µM

Q: What about the IC50 [1] of the same compound?
A: 7.8 µM

Q: What about the IC50 (Flap endonuclease 1) of the same compound?
A: > 100 µM

Q: Which IC50 [1] does the source give for `O=c1[nH]cc(Br)cc1O` here?
A: 24 µM

Q: With `O=C(CNc1ccccc1)N/N=C/c1ccc(O)c(O)c1` as the compound, how does the IC50 (Deoxyribonuclease-1) read?
A: > 100 µM

Q: And the IC50 [1]?
A: 2 µM

Q: What about the IC50 (Flap endonuclease 1) of the same compound?
A: > 100 µM

Q: Which IC50 [1] does the source give for `COc1ccc(CC(=O)NCc2ccc(O)c(O)c2)cc1` here?
A: 2.6 µM

Reference: ChEMBL document CHEMBL3616382, “Catechols and 3-hydroxypyridones as inhibitors of the DNA repair complex ERCC1-XPF” (Bioorg Med Chem Lett, 2015)
